# Assay outcomes deposited in PubChem by The Scripps Research Institute Molecular Screening Center.
# Most compounds without a hit are left out; they make up all but 2.8% or so of the library.
# PAFAH2 FP inh: inhibitors of human PAFAH2. Q99487. recombinant PAFAH2, FP-rhodamine activity probe, fluorescence polarization. inhibition, % at 3.39 µM. 340,000 tested, 0.99% active. AID 492956;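 active = inhibition above the mean over all tested compounds plus 3 SD, cut at about 30% in these data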;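 note: inhibitors block probe labeling of enzyme so polarization drops; 0% = enzyme with DMSO and 100% = wells lacking PAFAH2 protein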
# PAFAH1B2 inh: inhibitors of human PAFAH1B2; P68402; AID 492953; inhibition, % at 3.39 µM; 340,000 tested, 1.2% active; recombinant PAFAH1B2, FP-rhodamine activity probe, fluorescence polarization;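 active = inhibition above the mean of all tested compounds plus 3 SD, cut at about 24% in these data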;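 note: 0% = enzyme with DMSO and 100% = wells lacking PAFAH1B2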
# Target sequence (P68402 whole entry, looked up): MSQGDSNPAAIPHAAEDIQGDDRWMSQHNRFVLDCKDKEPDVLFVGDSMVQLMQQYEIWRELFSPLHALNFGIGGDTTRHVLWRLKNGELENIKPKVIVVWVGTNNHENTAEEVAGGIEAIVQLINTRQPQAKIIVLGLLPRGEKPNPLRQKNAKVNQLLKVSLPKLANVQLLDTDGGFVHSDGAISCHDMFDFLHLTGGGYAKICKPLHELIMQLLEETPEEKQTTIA
# mABHD4 FP: inhibitors of mouse ABHD4; Q8VD66; inhibition, % at 8.92 µM; purified mABHD4, FP-Rh probe fluorescence polarization; 370,000 tested, 0.54% active;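 active = inhibition exceeding the mean over every tested compound plus 3 SD, cut at about 30% in these data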;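 note: 0% = plate median of compound wells and 100% = S159A mutant with DMSO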
#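 assay system = mABHD4 protein | compound dosing = single nominal dose of 8.92 µM, 0.89% DMSO final | read-out basis = percent inhibition of probe binding, normalized to plate controls | schedule = Enzyme–compound pre-incubation 45 min, then probe 60 min, both 25 °C | detection = fluorescence polarization, excitation 525 nm, emission 598 nm, BODIPY TMR filters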
# pPAFAH FP inh: inhibitors of human plasma PAF acetylhydrolase (pPAFAH); recombinant pPAFAH, FP-rhodamine probe fluorescence polarization; AID 463082; Q13093; inhibition, % at 3.39 µM; 330,000 tested, 1.5% active;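 active = inhibition above the mean inhibition across the screen plus 3 SD, cut at about 25% in these data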;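 note: inhibitors block binding of the rhodamine activity-based probe so polarization drops; 0% = enzyme with DMSO and 100% = wells lacking pPAFAH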
# PAFAH1B3 FP inh: inhibitors of human PAFAH1B3; inhibition, % at 3.39 µM; 340,000 tested, 0.28% active; recombinant PAFAH1B3, FP-rhodamine probe, fluorescence polarization; AID 492972;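 active = inhibition above the screen-wide average of all tested compounds plus 3 SD, cut at about 25% in these data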;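 note: 0% = enzyme with DMSO only and 100% = wells lacking PAFAH1B3 protein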
# Target sequence (Q15102 whole entry, looked up): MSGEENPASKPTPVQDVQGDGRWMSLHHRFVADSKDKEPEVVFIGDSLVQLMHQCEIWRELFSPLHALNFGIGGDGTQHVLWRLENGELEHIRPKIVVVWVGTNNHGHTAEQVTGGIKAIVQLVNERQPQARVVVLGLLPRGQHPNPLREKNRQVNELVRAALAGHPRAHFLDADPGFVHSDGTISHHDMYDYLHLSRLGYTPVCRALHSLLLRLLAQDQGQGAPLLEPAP
# HTRA1 inh: HTRA1 (human) protease inhibition; Q92743; recombinant HTRA1, FP-rhodamine activity-based probe, fluorescence polarization; inhibition, % at 5.96 µM; 340,000 tested, 0.5% active; in the data active = inhibition above about 36%;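 note: 0% = enzyme with DMSO and 100% = wells lacking enzyme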
# HTRA1 conf: HTRA1 (human) inhibition, confirmation; shares compounds with HTRA1 inh; recombinant HTRA1, FP-rhodamine activity-based probe, fluorescence polarization; inhibition, % at 5.96 µM; 1,600 tested, 66% active;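 active = mean inhibition over three repeats above a set limit taken from the earlier primary screen, cut at about 37% in these data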;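 note: 0% = HTRA1 with DMSO and 100% = wells lacking HTRA1; inhibitors block probe binding so polarization drops and inhibition rises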
# ABHD4 confirm: ABHD4 (mouse) inhibition, FP confirmation. shares compounds with mABHD4 FP. purified mABHD4, FP-Rh probe fluorescence polarization. inhibition, % at 8.92 µM. 1,800 tested, 55% active;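 active = mean inhibition across replicates above the hit cutoff set in the primary screen, cut at about 30% in these data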;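 note: 0% = wild-type ABHD4 with DMSO and 100% = catalytically dead S159A mutant with DMSO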
# * marks the source's active call; other numbers are inactive results; · = no result given.
SMILES,PAFAH2 FP inh,PAFAH1B2 inh,mABHD4 FP,pPAFAH FP inh,PAFAH1B3 FP inh,HTRA1 inh,HTRA1 conf,ABHD4 confirm
Cc1nc(SCC(=O)NC(=O)NCc2ccccc2)nc(C)c1C,2.4,11.9,8.8,2.7,-4.4,-0.8,·,·
CN(C(=S)Nc1ccc(Oc2ccccc2)cc1)c1ccc(O)cc1,-9.5,5.2,34.8*,27.2*,7.5,44.5*,-13.3,6.0
O=C(O)c1cccc(N2C(=O)c3cccc4cccc(c34)C2=O)c1,2.2,6.7,-5.1,·,7.6,-2.1,·,·
COc1cccc2c1C(=O)c1c(O)c3c(c(O)c1C2=O)C[C@](O)(C(C)=O)C[C@H]3O[C@@H]1C[C@@H](N)[C@@H](O)[C@@H](C)O1,51.0*,48.6*,68.5*,56.9*,43.2*,67.8*,72.3*,60.6*
CCOC(=O)c1sc(N=NC2=C(O)CCCC2=O)c(C(=O)OCC)c1C,10.1,-5.4,52.1*,27.7*,1.7,47.6*,38.5*,34.1*
O=C1C=C(c2c(O)ccc3ccccc23)c2ccccc2C1=O,-5.2,5.3,52.5*,·,13.4,46.5*,47.8*,55.4*
COC(=O)N[C@H](C(=O)N[C@@H](Cc1ccccc1)[C@@H](O)CN(Cc1ccc(-c2ccccn2)cc1)NC(=O)[C@@H](NC(=O)OC)C(C)(C)C)C(C)(C)C,·,·,-1.8,·,·,·,·,·
COC(=O)C1CN(Cc2ccc(OC)cc2)CCS(=O)(=O)N1Cc1ccc(OC)cc1 (stereo unspecified),·,·,-0.7,·,·,·,·,·
O=C1c2ccccc2C(=O)c2c1cccc2N1CCCC1,7.8,4.7,32.8*,19.5,8.8,44.9*,49.0*,57.2*
CC(=O)Nc1ccc(S(=O)(=O)Nc2cccc3[nH]ncc23)cc1,1.9,-1.6,1.7,10.2,8.8,-1.8,·,·
CCCC[C@H](C(=O)N(C)c1ccccc1)[C@@H](O)c1ccc2ccccc2c1,·,·,-7.0,·,·,·,·,·
Cc1cc(=O)c2c(o1)C(=O)c1occc1C2=O,38.1*,26.1*,57.8*,·,47.2*,46.0*,14.7,60.5*
CCOC(=O)c1sc(N/N=C/c2ccc(N(C)C)cc2)nc1C,2.0,-0.6,31.5*,4.1,7.9,18.2,·,8.8
Oc1ccc(/C=N/N(c2ccccc2)c2ccccc2)c(O)c1O,8.5,4.0,39.2*,69.1*,-4.8,68.3*,78.9*,30.4*
O=C(NCCc1c[nH]c2ccccc12)OCc1cn(Cc2ccccc2F)nn1,·,·,1.1,·,·,·,·,·
O=C(N1CCC(C(O)(c2ccccc2)c2ccccc2)CC1)n1ncc(C(O)(c2ccccc2)c2ccccc2)n1,·,·,69.9*,·,·,·,·,68.5*
Cn1ccnc1CN1CCC[C@]2(CC[C@H](CCC#N)O2)C1,·,·,0.4,·,·,·,·,·
O=C1C(Nc2ccc(O)cc2)=C/C(=N/S(=O)(=O)c2cccs2)c2ccccc21,34.7*,28.5*,72.8*,·,64.0*,63.8*,74.3*,81.3*
Cc1nnc(N/N=C/c2ccc(O)c([N+](=O)[O-])c2)[nH]c1=O,-6.4,4.2,3.6,-2.1,14.3,4.0,·,·
CC[C@H](CCC(=O)N(c1ccccc1)c1ccccc1)c1ccc(C)cc1,·,·,-7.1,·,·,·,·,·
CCn1c(=O)c2cc(C(=O)N3CCN(C)CC3)sc2c2ccccc21,7.0,3.8,1.2,-0.4,2.4,-1.4,·,·
COC(=O)[C@]12C[C@H](CC(=O)NCCCCc3ccccc3)C(=O)N(Cc3ccco3)C1=C[C@H](C(C)C)O[C@@H]2C1CC1,·,·,2.5,·,·,·,·,·
COc1ccccc1N1C(=O)CC(Nc2ccc(N3CCOCC3)cc2)C1=O (stereo unspecified),19.3,10.1,46.1*,7.8,18.1,44.1*,8.1,6.6
COc1cc(-c2ccc(Nc3ccccc3C(=O)O)c(OC)c2)ccc1Nc1ccccc1C(=O)O,54.0*,12.2,53.6*,·,28.7*,42.4*,56.0*,80.2*
CCN(CC)c1ccc(C(=C2C=CC(=[N+](CC)CC)C=C2)c2ccc(N(CC)CC)cc2)cc1,3.0,4.9,109.6*,·,-1.1,82.9*,86.4*,125.4*
CSC1=NSC2=NC(=O)/C(=C/c3coc4ccccc4c3=O)C(=N)N12,24.6,11.3,-11.1,15.7,7.7,-22.0,·,·
Cc1ccc(C(=O)O/N=C(\N)Cc2ccc([N+](=O)[O-])cc2)c(Cl)c1,26.5,4.2,4.4,4.9,7.8,2.6,·,·
